Compound activity deposited in PubChem BioAssay by Broad Institute.
Vif imaging – HIV Vif inhibition | HEK293T cells, Vif self-association by quenched fluorescence, imaging, 24 h | inhibition, % at 7.49 µM | 340,000 tested, 0.35% active; in the data active = inhibition above about 50%, passing the limit was not always enough
Cneo AK release – causes C. neoformans cell lysis. 360,000 tested, 0.2% active. adenylate kinase release luminescence, 4 h; normalised: neutral wells 0, clomiphene wells 100. lysis activity, % at 15 µM. AID 651654;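 active = mean lysis activity across replicates of at least 80%, whatever share of replicates individually reach that level; inactive = mean lysis activity below 80%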
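Test system: log-phase Cryptococcus neoformans yeast cells; Quantity: yeast cell density of 5 × 10^6 cells/mL; Buffer or medium: YPD; Doses: single compound concentration per well; Timing: 4 h at 37 °C static, read 1 h later; Measured by: AK luminescence; Read-out basis: lysis from increased AK signal; Control set: Clomiphene as positive control.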
PGC1a acetyl inh – lowers PGC1a acetylation signal in U2OS cells; AlphaScreen anti-acetyl-lysine; with virally co-expressed GCN5 acetyltransferase; inhibition, % at 15.6 µM; 350,000 tested, 0.17% active;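 active = every replicate shows inhibition of at least 40%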;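 also: 0% = neutral control wells and 100% = positive control wells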
FGF22 binding – shifts melting point of recombinant human FGF22 | Q9HCT0 | activity (Tm shift, normalised), % at 9.99 µM | 340,000 tested, 1.5% active | recombinant FGF22 thermal shift, SYPRO orange fluorescence; percent of sucrose octasulfate shift, DMSO zero;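 active = mean Tm shift, scaled 0 neutral to 100 positive control, at about 1.3% or above, every replicate too, limit read from the data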
Target sequence (Q9HCT0 whole entry, looked up): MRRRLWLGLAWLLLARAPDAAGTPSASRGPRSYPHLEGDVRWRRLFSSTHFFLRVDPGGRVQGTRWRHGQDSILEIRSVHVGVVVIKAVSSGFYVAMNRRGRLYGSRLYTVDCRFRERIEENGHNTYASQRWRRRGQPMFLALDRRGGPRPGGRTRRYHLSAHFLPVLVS
Ecoli rRNA inh – selective bacterial rRNA inhibition in E. coli; GFP signal change (wild-type ribosome), % (concentration not given with the values); 350,000 tested, 1.6% active; E. coli WT GFP vs humanized-ribosome RFP mutants, fluorescence, 24 h; active compounds read low; DMSO median 0, no signal -100;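 active = significant combined selectivity score with lowered wild-type GFP, culture density cut under 30%, mutant RFP and density less affected; inactive = any of these conditions unmet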
PglD DTNB – PglD (C. jejuni) enzyme inhibition. purified PglD enzyme, DTNB colorimetric CoA detection. inhibition, % at 12.5 µM. 360,000 tested, 0.098% active. AID 602405; in the data active = inhibition above about 16%, passing the limit was not always enough
* hit, by the source's call; ? = inconclusive; nt = no result given. A selection: hits, their analogues and other compounds. The true share with any hit is near 2.9%.

SMILES	Vif imaging	Cneo AK release	PGC1a acetyl inh	FGF22 binding	Ecoli rRNA inh	PglD DTNB
COc1ccc([C@@H]2CC=CC[C@H](C)Oc3ccccc3C(=O)N(C)[C@@H](C)C(=O)N2)c(OC)c1 (mixture of isomers)	nt	nt	nt	nt	-3	nt
Oc1ccc2ccccc2c1N=Nc1ccccc1F	14	-4	7	0	13	1
CN1CCC(=NNC(=O)C(=O)Nc2cccc(Br)c2)CC1	-1	nt	-4	43*	11	nt
O=[N+]([O-])c1ccccc1/C=C/C=N/n1c(-c2ccccc2F)n[nH]c1=S	1	3	11	0	-21*	-1
CO[C@@H]1CN(C)C(=O)c2cc(NC(C)=O)ccc2OC[C@@H](C)N(Cc2nccs2)C[C@@H]1C	nt	-1	1	0	3	2
O=C(C[C@@H]1CC[C@H]2[C@@H](COC[C@@H](O)CN2Cc2cccc(Cl)c2)O1)NCc1cccc(F)c1	nt	-3	-17	0	-4	1
CC(C)NC(=O)N(C)C[C@@H]1OCCCC[C@@H](C)Oc2ccc(NC(=O)c3ccccc3)cc2C(=O)N([C@H](C)CO)C[C@H]1C	nt	103*	6	1	-1	3
CCN(CC)CCOCCn1c(C)ccc1C	-3	-2	4	43*	nt	2
Cc1cccc(/C=N/NC(=O)Cc2cccs2)c1	0	0	5	0	-19*	-1
Cc1noc(C)c1NC(=O)N(C)C[C@@H]1Oc2c(NC(=O)c3cnccn3)cccc2C(=O)N([C@H](C)CO)C[C@@H]1C	nt	-3	14	0	3	2
COCCCNc1ccn2nc(-c3cccc(OCc4ccccc4)c3)cc2n1	0	-20	nt	0	-26	-4
Cc1ccccc1C(=O)NC(CC(C)C)C(=O)Nc1ccc(S(N)(=O)=O)cc1 (stereo not given)	2	nt	nt	0	-24*	nt
Fc1ccc(CN2CCN(c3ncnc4scc(-c5ccccc5)c34)CC2)cc1	-7	-4	-6	-1	-52	10
OC[C@@H]1CC[C@@H]2O[C@H](CCc3ccc(C#CCc4ccccc4)cc3)[C@@H](n3cc(-c4ccccc4)nn3)C[C@@H]2O1	nt	nt	7	0	nt	nt
O=C(C1CCCCC1)N1CC2(C1)[C@H](c1ccccc1)[C@H](CO)N2Cc1nccs1	nt	nt	0	0	-4	nt
COCCCN1C(=O)C(CC(=O)NCc2cccc3ccccc23)CC(C(=O)N2CCCCCC2)=C1C (stereo not given)	nt	nt	nt	0	10	nt
O=C(N/N=C/c1ccccc1C(=O)O)c1cccc(S(=O)(=O)Nc2cc(Cl)ccc2Cl)c1	1	-4	?	0	-19*	-2
COc1cc(N2C(=O)c3ccccc3C2=O)c(Cl)cc1C(=O)OCC(=O)N(C)C	-5	nt	nt	43*	16	nt
COc1ccc(S(=O)(=O)Nc2ccc3c(c2)C(=O)N([C@@H](C)CO)C[C@H](C)[C@H](CN(C)Cc2ccc(C(=O)Nc4ccccc4N)cc2)O3)cc1	nt	-1	11	0	1	3
C#CCNC(=O)C1=C[C@@H](C(C)(C)C)C[C@@H](OCCCCO)O1	nt	-6	3	0	nt	nt
NC(=O)CC(NC(=O)c1ccc(Br)cc1)c1ccc(NC2CCCCCC2)c([N+](=O)[O-])c1 (stereo not given)	70*	1	nt	0	9	-3
CCN1[C@@H]2c3ccc(-c4cccc(F)c4)c(=O)n3C[C@@H]2[C@@H](CO)[C@@H]1C(=O)N1CCCCC1	nt	-2	nt	0	-1	0
CNC[C@@H]1Oc2c(NC(=O)c3cc(C)nn3C)cccc2C(=O)N([C@H](C)CO)C[C@@H]1C	nt	0	3	0	5	-5
CCC(=O)N1C[C@H]2[C@@H](c3ccccc31)[C@H](CO)N2Cc1cc(F)ccc1F	nt	-5	-6	0	0	-2
Fc1cc(F)cc(NC(=S)NCCCN2CCOCC2)c1	11	-4	-2	43*	5	7
